Data published in the EternaBench riboswitch data.

Tested on: MS2 coat protein
Test: apparent Kd, MS2 coat protein; higher = weaker binding; RNA-MaP array; FMN 200 µM where present
Method in brief: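 The titrant was SNAP-549-labelled MS2 coat protein, run from 0.7 or 1.5 nM in doubling steps to 3 µM. It was applied to designs transcribed by stalled E. coli RNA polymerase on Illumina sequencing-chip clusters, without ligand first and then with constant ligand, in 100 mM Tris-HCl pH 7.5, 80 mM KCl, 4 mM MgCl2, BSA, DTT, yeast tRNA and Tween-20. The apparent Kd is the median of filtered per-cluster binding-curve fits, with green signal normalised to red-channel RNA signal and control-cluster median Fmax.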

[1] = designed as: OFF switch for flavin mononucleotide, no ligand
[2] = ligand present: flavin mononucleotide, designed as: OFF switch for flavin mononucleotide
[3] = designed as: ON switch for flavin mononucleotide, no ligand
[4] = ligand present: flavin mononucleotide, designed as: ON switch for flavin mononucleotide

Sequence | apparent Kd [1] [nM] | apparent Kd [2] [nM] | apparent Kd [3] [nM] | apparent Kd [4] [nM]
GGUUGGUAUGAUUGGGUAUGAUACAUGAGGAUCACCCAUGUGCAGGAUAUGUUACACUCACGAUGAUAGAAGGGUAGGGUUUGA | 305 | 270 |  | 
GCGUAUUUAAUAUUUAUAUAAUUGUCAGAAGGUGAAAAGACGACAUGAGGAUCACCCAUGUAAUUCAAGGAUAUGAUUAAGCGC |  |  | 30.7 | 15.8
GCGGUACAUGAGGAUCACCCAUGUCAGGAUAUCCGCUGUUUGUUGAUUAGCAGGCGGUGGAGAAGGGACUUCGC | 36.6 | 36 |  | 
ACCGGUGUAGGAUAUAUCUGGGAUGAAGAUGAUCCUGCUAAACAUGAGGAUCACCCAUGUAGAAGGAUGCCUGG | 83.6 | 178 |  | 
UGUGUGUGGCAGGAUAUUCCGGUCGUUGGUCGGGAAGAAGGGUCUACAUGAGGAUCACCCAUGUGACCGGUUGG | 25.6 | 26.2 |  | 
AAAAAGCGAGGAUAUACAUGAGGAUCACCCAUGUGAGAGAAAAAAAGGAGAAAAAAAAGUAGAAGGCGCAAAAA | 61.6 | 72.2 |  | 
UAAAUGUCAGGAUAUUGUUAAUUUAGUUGUUUGUAUUAGUUCGAGAAGGGACAUGAGGAUCACCCAUGUUGUUU | 28.9 | 31.1 |  | 
UUAAUGAAGUAAGGAUAUACAUGAGGAUUUCUCGUAGAAGGUACUAUACAUGAGGAUCACCCAUGUGCCGGUCAGAAGACUGGA |  |  | 433 | 274
GGAUGAGAAACUCAUCCAUAACGAACAUGAGGAUCACCCAUGUAGGAUAUGCUACUCAAAGAGUAGCAGAAGGACAUGUGCCUU | 29.8 | 259 |  | 
GGGAAGUGCCAGAAGGCUCCCGGAUUCCUAGGGAGAGGAUAUGGCACAUGAGGAUCACCCAUGUGGUAGAUCUGUUUCGAAGUG | 30.4 | 16.9 |  | 
CUGGAAGUCACAGGAUAUCCGGACACAUGUCCAGGAGAAGGGUGAGUAGUUUCACAUGAGGAUCACCCAUGUGGCGGUUCCAGA |  |  | 264 | 21.2
UGUGCGUUGAUCUUCGAUCGGUGUACAUGAGGAUCACCCAUGUAGGAUAUUCAAAGACGCAGAUAGGAGAAGGACAUCGGAUUU | 18.8 | 17 |  | 
UGAUCUUGUGUUAGGAUAUGCUGGUUUUUUUUUCAGCAGAAGGGACAUGAGGAUCACCCAUGUUCUCUCUUUUU | 12.8 | 17.3 |  | 
ACCAUUUACUAAUUGUCUAUACAUGAGGAUCACCCAUGUUAUGAGGAUAUCAUCGUGAAACACGAUGAGAAGGCAUAGCAUUCG | 64.5 | 213 |  | 
UGGCUACAUGAGGAUCACCCAUGUCAGGAUAUGCCGUUAAAUUAACAUCAACAUACGGGUAGAAGGGACUGCGU | 28.8 | 29.5 |  | 
GGUAUGUGAGGAUAUGGGAUUGUAGACAUGAGGAUCACCCAUGUCAUGUCCGAUCAUUGCCCAGAAGGUAUCCGCU | 25.6 | 27.1 |  | 
UGUCGGAGCAGAGGAUAUUACAUGAGGAUCACCCAUGUAUGACCCAAUAGCUGGAAACAGCAAUGUAAGAAGGCUGCUCCGACA | 14.6 | 295 |  | 
AACGAGCAGUAGAAGGCAUGUCUACGGACAUGAGGAUCACCCAUGUUGUGACUCCGAAAGGAGCGUGAGGAUAUACUGCUCAAA |  |  | 91.9 | 14.3
AUAUGAUAGAUAGGAUAUACAGUUGAAUAAUAAGUAGAAGGAUCAAAUGGGAAUUAUACAUGAGGAUCACCCAUGUUUUUGGAU |  |  | 44.1 | 35.8
CAGUGUAGUUAGGAUAUCGGGUCGGUUGGGCGCUGAGAAGGAACUACAUGAGGAUCACCCAUGUGGGCUCUUCU | 19.5 | 37.1 |  | 
GAGGCUGGUCAGAAGGCGCUGCAGGCUGCGUAGCGAGGAUAUGACAUGAGGAUCACCCAUGUGGUAGCUGAUCCUCGGCGUUUA | 361 | 33.3 |  | 
CCGUUGAUAGGACAGGAUAUGACUGUCGUCACAUGAGGAUCACCCAUGUCCCGGCAAUGCCACCGUUAGAAGGGUCCCGUCUCGG |  |  | 18.8 | 19.2
GCACUGGAUGUAGGAUAUCAGGACGAUAAGUCCUGAGAAGGACAUGAGGAUCACCCAUGUAAUAACUCCCAGUGCUAUAAUAUA | 16.4 | 20.1 |  | 
GGAGCUCCAGCGCAGGAUAUCGACCCAGGGACAUGAGGAUCACCCAUGUUCCAAAAAAAAUGGGUCGAGAAGGGCGUUGGAGAGCC |  |  | 12.6 | 9.62
CUGAAGAUAUCAGGAUAUCUAUUUCCUACAUGAGGAUCACCCAUGUAGGUGAUCAGCCGAGUAAAGGAGAAGGGAUAUCUUUAG |  |  | 27.1 | 10.1
AGAAACUACGAGAAGGACAUGUGGUCCAAAAUAAACAUGAGGAUCACCCAUGUAGGAUAUCGUAGUUUCAGGAUCGUGAGAUCA | 260 | 12.3 |  | 
UUGGACGUCGUAGGAUAUGUAGGAUAUACCUACAUGAGGAUCACCCAUGUUGACAUGGAAGAAGGACAGAAGGACGAUGUCCAU |  |  | 439 | 153
GUGGUCAGACAUGAGGAUCACCCAUGUGGAAUAAAUAAGGCAUAGGAUAUGAAAUAUAGGAUAUAUCAGAAGGAUGGGUUGGUG |  |  | 164 | 191

Sequence | apparent Kd [1] [nM] | apparent Kd [2] [nM] | apparent Kd [3] [nM] | apparent Kd [4] [nM]
ACCGAUAGAGGAUAUACAGGUCGAUACAUGAGGAUCACCCAUGUUACCCUCGGUACACCCGUAGAAGGUUGUGGCU | 263 | 248 |  | 
UUGUUGUAUGUAGGAUAUGCAUAUUGUUAUUAUGCAGAAGGACAUGAGGAUCACCCAUGUAUAUUAUUAUUAUAUAUUAUAUAU | 27.7 | 43.9 |  | 
UGGUGUGAAGGAUAUACAUGAGGAUCACCCAUGUAUGAGGUGUGUGUUGAGGUGGAGGGUAGAAGGUCAGGUGG | 30.1 | 30.6 |  | 
GGCAGCUCGUGAGGAUAUACAACACUGCUUCGGCAGUGUAUUAAGAUCACAUGAGGAUCACCCAUGUAGAAGGCACGAGCUGAU | 13.9 | 254 |  | 
UUAUUAAACAUUAACAUGAGGAUCACCCAUGUCAAAAGACAUGAGGAUAUGGAUCCUAAUUGGAUCCAGAAGGCAUGUAUUAAU |  |  | 156 | 15.6
GACUUGUUAGGAUAUCUUACUUUUGCAUCAUAGUAACCAUUGGAGAAGGGACAUGAGGAUCACCCAUGUUUGGA | 32.9 | 28.9 |  | 
AAAAUCACAUGAGGAUCACCCAUGUACCGAGUUAAGGCUACAUAGGAUAUGACAAGUAUAGCUUGUCAGAAGGGUGAGUCUCGC |  |  | 58.2 | 97.7
AAUAACAGAGGAUAUACUAUUUUAUGUGUUUGUUAUUUUGAACAUGAGGAUCACCCAUGUAGAAGGCUGAUUGA | 47 | 44 |  | 
GUGUGAUUAAGAGGAUAUAUACAACAUGAGGAUCACCCAUGUACCCGUGUAGUAGAAGGUUUGUUUUUAUAUAAUAUUAUAUUU |  |  | 26.5 | 21.9
UCGGCGCGAGGAUAUACGUUUGCGCGUUUUCGUUUGCGCGUACAUGAGGAUCACCCAUGUAGAAGGCGCGCCGC | 15.1 | 29.9 |  | 
AUCGUGUGAGGAUAUCGAUGUUGGACGUCUAGGUCUGAGCGCGAGAAGGCACAUGAGGAUCACCCAUGUAAUGG | 272 | 350 |  | 
CGUCGAUACCAGAAGGACAUGAGGAUCACCCAUGUAGGAUAUGGGUGACCGGGAUAGUGGACACAGCGCCCGGGCACAUGCGAC |  |  | 13.6 | 8.19
AUACAUGAGGAUCACCCAUGUUACUGGGUCUUAAUAGAACGUAGAAGGAUGAUAUUAUAAAUAACAUAGGAUAUACAAUAUUGU | 132 | 64.2 |  | 
CACAGGGAUUCAGGAUAUAUUAGCCGAGGCCGCGUAGAAGGGAAAUCCUGACAUGAGGAUCACCCAUGUUAACCCACUUUUCAU |  |  | 28.1 | 28.4
AUUAAACAUGAGGAUCACCCAUGUAAUAUUAUGGGAGGAUAUGCGAAUUUAAUUAAUUAAGCAGAAGGCCUAAUUA |  |  | 108 | 19
GGAGCAGGGUCAGGAUAUGUAAGUAGACGGCAAAUAGAAGGGACAUGAGGAUCACCCAUGUAACAUUAAAAUGAAGCAAGGGAG | 59.1 | 71.1 |  | 
CGAAAAUUUCAGAAGGACCGAUUCCACAUGAGGAUCACCCAUGUCGAUGGUAGGAUAUGGAGUUGUGGACAGGGCGGAUGUACC |  |  | 72.1 | 8.92
GCCAUUUAUGUAGGAUAUGCGAGGCGAGCCUGAGCAGAAGGACAUGAGGAUCACCCAUGUAUUGCGGUUUAUGUUCAGAUCGCU | 16.1 | 18.3 |  | 
GCCCUCUCUGAGGAUAUUAUCUGGUUCGAUUGAUAAGAAGGCAGUACAUGAGGAUCACCCAUGUGGUUCGUUUG | 109 | 303 |  | 
AUACAUGUCCGAGGAUAUCUGGAAACAUUUUCAAGAGAAGGCGGACAUGAGGAUCACCCAUGUCUCUCCUCAUCAAAUCCAAGU | 7.84 | 46.6 |  | 
GGGUGGCGUAGAGGAUAUGUGGUACAUGAGGAUCACCCAUGUGCAUAUGAUGUUCGUGUGUCUUCAUAGAAGGCUACGUCGCUA |  |  | 97 | 63
UAUACACAUGAGGAUCACCCAUGUGAGGAUAUGUACAACAACCCGACGGUGUUGUUGUACAGAAGGCACAAAUA | 80.2 | 59.8 |  | 
AGCUGGUAGAGAGGAUAUCAUGUGCUGACAUGAGGAUCACCCAUGUAGGGACGUCGGUCCAAUUAUGAGAAGGCUCUACCAGCA |  |  | 80.5 | 48.2
AAUAUAGAGCUGGAAAUAAACUCAACAUGAGGAUCACCCAUGUAGGAUAUCAGCACGAUAAGUGCUGAGAAGGACAUCCAGCUC | 16.7 | 17.1 |  | 
AAAAAACAUGAGGAUCACCCAUGUAAAAAUAUGGGAGGAUAUUCAAACACGAAAGUGAAAGAAGAAGGCCUAAAAA |  |  | 66.6 | 23.3
GUGCGUGGCUAGGAUAUUGUGGGUUUUUGUCAGCGAGAAGGAGCCACAUGAGGAUCACCCAUGUGGUGUUGCUC | 187 | 57.1 |  | 
AAUAAACACACAGGAUAUAGCAUCGUCGUUAUGAACUUAAUGACGACGAUGCUAGAAGGGUGAACACAUGAGGAUCACCCAUGU |  |  | 211 | 35.6
